In PubChem BioAssay AID489031 (Sanford-Burnham Center for Chemical Genomics, 2010) one finds activity change, negative = activation data, which are given here for 43 compounds.

The campaign covered roughly 330,000 compounds. About 1,000 (0.3%) were called active.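 The calls were made as follows: active = activity change at or below -40% at 20 µM; inactive = the rest.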 Only a selection was taken, and actives are over-represented in it overall.

Chain of Apoptotic protease-activating factor 1 (Homo sapiens) (O14727 whole entry, looked up): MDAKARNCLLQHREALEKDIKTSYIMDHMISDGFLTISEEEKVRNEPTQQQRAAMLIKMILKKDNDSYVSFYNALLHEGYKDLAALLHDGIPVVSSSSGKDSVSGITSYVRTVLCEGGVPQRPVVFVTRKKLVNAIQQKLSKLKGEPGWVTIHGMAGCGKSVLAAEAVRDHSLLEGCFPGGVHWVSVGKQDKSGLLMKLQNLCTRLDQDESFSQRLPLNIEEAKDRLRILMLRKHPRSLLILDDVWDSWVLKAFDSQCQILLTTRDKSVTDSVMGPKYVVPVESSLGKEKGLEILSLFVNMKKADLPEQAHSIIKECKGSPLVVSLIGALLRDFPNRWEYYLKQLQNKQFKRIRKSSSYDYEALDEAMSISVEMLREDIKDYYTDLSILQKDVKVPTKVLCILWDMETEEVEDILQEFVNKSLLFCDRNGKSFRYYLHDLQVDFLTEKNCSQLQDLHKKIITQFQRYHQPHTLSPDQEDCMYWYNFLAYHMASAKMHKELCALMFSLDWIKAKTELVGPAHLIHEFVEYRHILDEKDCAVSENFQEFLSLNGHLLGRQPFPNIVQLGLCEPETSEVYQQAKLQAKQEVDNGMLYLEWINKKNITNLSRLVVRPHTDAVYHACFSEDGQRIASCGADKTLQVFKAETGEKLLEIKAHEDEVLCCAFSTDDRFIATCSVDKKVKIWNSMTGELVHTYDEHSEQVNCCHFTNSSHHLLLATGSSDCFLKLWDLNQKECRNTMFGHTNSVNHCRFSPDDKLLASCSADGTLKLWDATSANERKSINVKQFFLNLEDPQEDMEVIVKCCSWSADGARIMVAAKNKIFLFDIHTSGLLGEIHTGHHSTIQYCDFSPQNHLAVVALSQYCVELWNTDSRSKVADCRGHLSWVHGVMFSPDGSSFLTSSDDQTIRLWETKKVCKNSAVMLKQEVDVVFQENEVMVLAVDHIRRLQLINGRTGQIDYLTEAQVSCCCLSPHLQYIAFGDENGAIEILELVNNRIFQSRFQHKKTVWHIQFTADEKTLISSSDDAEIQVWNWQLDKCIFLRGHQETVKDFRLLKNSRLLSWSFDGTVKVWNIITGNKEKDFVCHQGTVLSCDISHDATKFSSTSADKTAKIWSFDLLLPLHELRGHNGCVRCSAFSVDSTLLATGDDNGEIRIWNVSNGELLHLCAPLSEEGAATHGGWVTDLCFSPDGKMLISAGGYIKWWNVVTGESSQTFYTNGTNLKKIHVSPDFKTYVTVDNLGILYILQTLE

This assay concerns the target Apoptotic protease-activating factor 1 (Homo sapiens) (UniProt O14727). The assay can be described thus: activators of human Apaf-1 apoptosome, primary screen, biochemical, DEVD-Rh110 fluorescence, uHTS (AID 489031). Conditions: Apaf-1 apoptosome caspase-3 activation, at 20 µM, stronger effect = lower value. The method, boiled down: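 system = biochemical Apaf-1 apoptosome reconstitution | buffer or medium = 20 mM HEPES pH 7.5 with CHAPS, BSA | also added = dATP and cytochrome c as apoptosome triggers, (Z-DEVD)2-Rh110 substrate | incubation = 30 min compound preincubation and 50 min reaction, both room temperature | measured by = fluorescence, 540 nm emission, 480 nm excitation | read-out basis = Caspase-3 cleavage activity downstream of Apaf-1 activation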
As to `C=CCNC(=O)c1ccc(C)c(Br)c1`, the activity change, negative = activation was -44.1% (active). On to `CC(C)Cn1c(N)c(C(=O)NCc2cccs2)c2nc3ccccc3nc21`, for which the activity change, negative = activation is 63.4% (inactive).

For the compound `CCN(CC)CCOc1ccc2c(c1)C(=NNC(=O)c1ccccn1)c1cc(OCCN(CC)CC)ccc1-2`, the activity change, negative = activation is 52.5% (inactive). On to `NC(N)=NCCCc1cn(CC(=O)N2CCNCC2)nn1`, for which the activity change, negative = activation is 40.2% (inactive). Regarding `COc1ccc2c(c1)CCNC2Cc1ccc(OC)c(O)c1` (stereo not drawn), the activity change, negative = activation was -42.7% (active).

`CC(=O)NC(=S)NNC(=O)c1ccc(Br)cc1`: the activity change, negative = activation was -56.7% (active).

On to `c1ccc2c(CCN3CCNC[C@H]3Cc3cccc4ccccc34)cccc2c1`, for which the activity change, negative = activation is 67% (inactive). As to `CCCCNC(=O)C(C)N(CCN(C)C)C(=O)CCCCCN1C(=O)NC(c2ccc(Cl)cc2)C(C(=O)OCc2ccccc2)=C1C` (stereo not drawn), the activity change, negative = activation was 67.1% (inactive). As for `COc1ccc(-c2nc3cc(C)ccn3c2NC2CCCCC2)cc1SC1CCCCC1`, the activity change, negative = activation was 48.4% (inactive). `O=C(N/N=C\c1cccnc1)c1cc(-c2ccccc2)nc2c(Cl)cccc12`: the activity change, negative = activation was 40.1% (inactive). For the compound `C/C(=N\NC(=O)CNc1cccc2ccccc12)c1ccc(Br)s1`, the activity change, negative = activation was 90.2% (inactive). `CCC(=O)Nc1c(S(=O)(=O)c2ccccc2)c2nc3ccccc3nc2n1Cc1ccccc1`: the activity change, negative = activation is 49.2% (inactive).

As for `COC1=C(N2CCOCC2)C(=O)c2ccccc2C1=O`, the activity change, negative = activation is 65.8% (inactive). For the compound `CC(NC(=O)c1ccccc1SCC(=O)N1CCCC1)c1ccccc1` (stereo not drawn), the activity change, negative = activation was 41.6% (inactive).

As for `CCCCNC(=O)C(C)N(CCN(C)C)C(=O)CCCN1C(=O)NC(c2ccc(Cl)cc2)C(C(=O)OCc2ccccc2)=C1C` (stereo not drawn), the activity change, negative = activation was 57.1% (inactive).

For `CCN1C[C@@H]2[C@@H]3C(=O)N(Cc4ccccc4)C(=O)[C@@H]3[C@](Cc3ccccc3)(C(=O)OC)N2C1=NC1CCCCC1`, the activity change, negative = activation is 41.2% (inactive).

For the compound `Cc1ccc(Nc2nc(CSc3nnc(-c4ccncc4)n3-c3ccccc3C)cs2)cc1`, the activity change, negative = activation was -54.9% (active). `CC(=O)N=c1ncn(CC(COC(C)=O)OC(C)=O)c2nc[nH]c12` (stereo not drawn): the activity change, negative = activation was 74.2% (inactive). As to `C=C(C)C(=O)Nc1cccc(C2=NOC3(C2)C[C@H](C(N)=O)N(C(=O)C(c2ccccc2)c2ccccc2)C3)c1` (stereo partly drawn), the activity change, negative = activation is -78.2% (active). Regarding `COC(=O)C(C)N(C#N)c1nc(C)nc(C)n1` (stereo not drawn), the activity change, negative = activation is -363% (active).

On to `Cc1ccc(N=C2NC(=O)/C(=C/C=C/c3ccco3)S2)cc1C`, for which the activity change, negative = activation is 61.8% (inactive).

Take `COc1ccc(C2CC(c3ccccc3)Nc3ncnn32)cc1` (stereo not drawn): the activity change, negative = activation was -445% (active).

As to `COc1cccc(C(=O)Nc2ccc(N3CCCC3)cc2)c1`, the activity change, negative = activation is -89.7% (active). Consider `CCCC[C@@H]1CN=C(N)N1CCc1cc(C(F)(F)F)cc(C(F)(F)F)c1`, for which the activity change, negative = activation was 52.3% (inactive).

With `CN1CCN(CCCNC(=O)c2ccc(/C=C3\Oc4ccccc4N(Cc4ccc(Cl)cc4)C3=O)cc2)CC1`, the activity change, negative = activation was 56.6% (inactive). In the case of `CC[N+](C)(CC)CCC[n+]1c(-c2ccccc2)c2cc(N)ccc2c2ccc(N)cc21`, the activity change, negative = activation was 98.2% (inactive). Regarding `COc1ccc(C2c3ccc(O)cc3Oc3ncn(CCCO)c(=N)c32)cc1OC` (stereo not drawn), the activity change, negative = activation is -43.4% (active). Take `CCOC(=O)N1CCC(NC(=O)C(C)n2c3ccccc3c3cnn(C)c(=O)c32)CC1` (stereo not drawn): the activity change, negative = activation was 44.6% (inactive). Next, `COc1ccccc1C1C(C#N)=C(N)Oc2c1c(-c1ccccc1)nn2-c1ccccc1` (stereo not drawn): 42.2% (inactive). Then `C#C[C@]1(O)CC[C@H]2[C@@H]3CCC4=CC(=O)CC[C@@H]4[C@H]3CC[C@@]21CC`, with 1.24% (inactive); and `COc1cc(C2C(C#N)=C(N)Oc3n[nH]c(-c4ccccn4)c32)cc(OC)c1OC` (stereo not drawn), with -84.8% (active); and `O=C(Nc1cccc(-c2nc3ccccc3[nH]2)c1)c1ccc(C(=O)Nc2cccc(-c3nc4ccccc4[nH]3)c2)cc1`, with -44% (active). As for `Cc1cc(N2CCCC2)ccc1NC(=O)COc1ccc(Cl)cc1`, the activity change, negative = activation was 62.2% (inactive). On to `CC(=O)Nc1ccc(Nc2cc(C)nc(Nc3ccc(NC(C)=O)cc3)n2)cc1`, for which the activity change, negative = activation is 46.2% (inactive). For `Cc1ccsc1/C=N/NC(=O)Cc1cc(=O)[nH][nH]1`, the activity change, negative = activation was 58.3% (inactive).

Consider `C#CCOCCOCCOCCNc1nc(N2CCN(C(=O)CCCCCCCCCCNC(=O)Cn3cc(CCCCCN)nn3)CC2)nc(N2CCN(C(=O)CCCCCCCCCCNC(=O)[C@H](CO)n3cc(CCCSC)nn3)CC2)n1`, for which the activity change, negative = activation was 60.7% (inactive).

`Cc1ccc2c(c1)C1CN(C)CCC1N2S(=O)(=O)c1ccc(Oc2ccc([N+](=O)[O-])cc2)cc1` (stereo not drawn): the activity change, negative = activation is 59.9% (inactive).

`O=c1cc(N2CCCCC2)c(-c2ccccc2)nn1Cc1cccc(F)c1`: the activity change, negative = activation was 44% (inactive).

For the compound `C#CCOCCOCCOCCNc1nc(N2CCN(C(=O)C([C@@H](C)O)n3cc([C@@H](N)CCCCN)nn3)CC2)nc(N2CCN(C(=O)[C@H](CCCCN)n3cc(CN)nn3)CC2)n1` (stereo partly drawn), the activity change, negative = activation is 42.2% (inactive). On to `O=C(O)c1cc(Cl)c(Cl)cc1C(=O)Nc1cccc2ncccc12`, for which the activity change, negative = activation is 80.4% (inactive). For the compound `CCOC(=O)N1CCC(c2cc(=O)n(-c3ccccc3)[nH]2)CC1`, the activity change, negative = activation is 86.7% (inactive). Regarding `CN1CC(=O)N=C1N`, the activity change, negative = activation was 3.64% (inactive). Take `CCOc1ccc(N=C2NC(=O)S/C2=C\c2ccc(O)cc2)cc1`: the activity change, negative = activation is -72% (active).
